Here are results for 61 compounds from PubChem BioAssay AID2805 (Sanford-Burnham Center for Chemical Genomics, 2010).

Molecules are shown by their SMILES. About 780 (0.24%) of roughly 330,000 compounds were called active. Shown is part of a subset that was picked to be rich in actives. Values without a mark were called inactive.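 The calls were made as follows: active = activation factor of at least 2 at 20 µM; inactive = the rest.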

The test concerns intestinal alkaline phosphatase [Mus musculus]. Put plainly: activators of mouse IAP, primary screen, biochemical, luminescence, uHTS (AID 2805). The conditions noted are these: muIAP, CDP-Star luminescence, 30 min; at 10 µM; hits give high values; 1 = vehicle-only enzyme signal, 0 = enzyme-free wells. An outline of the steps: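 System: Mouse IAP enzyme | Also added: CDP-Star substrate | Dosing: Compounds dispensed in DMSO | Schedule: 30 min enzyme-substrate-compound incubation at room temperature | Technique: Chemiluminescence readout | Control set: DMSO-only wells and no-enzyme negative control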
Regarding `S=C(NCc1ccc(Cl)cc1)NC12CC3CC(CC(C3)C1)C2`, the activation factor was 3.89 (active).

Regarding `CCN(CC(=O)Nc1ccccc1C(=O)NC1CC1)Cc1cccs1`, the activation factor is 0.951.

For the compound `COC(=O)c1cc(S(=O)(=O)NCC2CCN(Cc3ccc(Cl)cc3)CC2)cn1C`, the activation factor is 1.12.

For `COc1cccc(NC(=O)C2C(c3ccccc3)C2(Cl)Cl)c1` (stereo unspecified), the activation factor is 2.76 (active).

For the compound `Cc1cc(C)cc(NC(=O)NC2CCN(CC(=O)Nc3cccc(Cl)c3C)CC2)c1`, the activation factor was 5.45 (active).

`O=C(CCn1ccc([N+](=O)[O-])n1)Nc1nccs1`: the activation factor was 1.04.

As to `CCn1cc(CN2CCC(C(=O)Nc3cccc(-c4cccc(Cl)c4)c3)CC2)cn1`, the activation factor is 5.15 (active).

With `CN(C)S(=O)(=O)c1cccc(NC(=O)Cc2ccsc2)c1`, the activation factor was 1.06.

As for `O=C(CNC(=O)c1ccccc1Br)NNC(=O)c1cccs1`, the activation factor was 0.934.

Regarding `Cc1ccc(CN2CCC(n3nccc3NC(=O)CCCc3ccccc3)CC2)o1`, the activation factor is 1.09.

In the case of `O=C(CN1C(=O)NC2(CCCCC2)C1=O)N1CCN(C(=O)c2cccs2)CC1`, the activation factor was 0.968.

As to `CC(NC(=O)Nc1ccc2c(c1)OCO2)c1ccncc1` (stereo unspecified), the activation factor was 1.02.

With `CCOc1ccc(C(CC(=O)O)NC(=O)Cc2ccccc2)cc1OC` (stereo unspecified), the activation factor was 0.993.

In the case of `COc1ccc(NC(=O)NC2CC3CCCC(C2)N3Cc2ccccc2)cc1` (stereo unspecified), the activation factor is 3.11 (active).

For `Nc1nnc(SCC(=O)NC2CCCc3ccccc32)s1` (stereo unspecified), the activation factor is 1.

In the case of `CN(Cc1ccc(F)cc1)C(=O)COc1ccc2ccccc2c1`, the activation factor is 1.

For `O=c1[nH]c(CN2CCOCC2)nc2scc(-c3ccccc3)c12`, the activation factor was 1.04.

As for `O=C(Nc1ccc(C(=O)N2CCOCC2)cc1)Nc1cccc(C(F)(F)F)c1`, the activation factor was 1.56.

As to `CC(NC(=O)Nc1cccc([N+](=O)[O-])c1)c1ccc2c(c1)OCO2` (stereo unspecified), the activation factor was 0.95.

As to `CC(C(=O)O)N1C(=O)c2cccc3cccc1c23` (stereo unspecified), the activation factor was 1.02.

Regarding `CC(C)c1nc(SCC(=O)NC(=O)NC(C)(C)C)n[nH]1`, the activation factor is 1.

Regarding `C#CCOCCOCCOCCNc1nc(N2CCN(C(=O)CCCCCCCCCCNC(=O)[C@H](CCCCN)n3cc(C)nn3)CC2)nc(N2CCN(C(=O)CCCCCCCCCCNC(=O)[C@H](CO)n3cc(CCCSC)nn3)CC2)n1`, the activation factor is 1.29.

In the case of `Cc1c(C(C)(C)O)[nH]c2ccc(C#N)cc12`, the activation factor is 1.11.

Consider `COc1ccc(C)cc1NC(=O)NCCCCc1ccccc1`, for which the activation factor is 1.36.

Consider `COc1cccc(N(Cc2nnc3n2CCCCC3)C(=O)Nc2ccccc2F)c1`, for which the activation factor is 1.08.

For the compound `CN(c1cccc(NC(=O)Nc2ccc(Cl)cc2)c1)S(C)(=O)=O`, the activation factor was 2.3 (active).

On to `O=C(NCC1COc2ccccc2O1)C1(c2ccccc2)CCCC1` (stereo unspecified), for which the activation factor was 1.

With `COC(=O)c1ccc(NC(=O)C(C)N2C(=O)c3ccccc3C2=O)cc1` (stereo unspecified), the activation factor is 0.997.

For the compound `S=C(NC1CCCCC1)NN1CCOCC1`, the activation factor was 0.975.

Regarding `COc1ccc(CN2C3CCCC2CC(NC(=O)c2cccc(F)c2)C3)cc1` (stereo unspecified), the activation factor was 1.11.

As to `O=C(COc1ccccc1F)NNC(=O)c1cc(Br)ccc1Cl`, the activation factor was 0.932.

With `CCN(CC)Cc1nc2sc(C)c(C)c2c(=O)[nH]1`, the activation factor is 0.952.

As to `CCOC12CC(C)(C)CC(C)(CC3=C1C(=O)CC(C)(C)C3)C2` (stereo unspecified), the activation factor was 1.02.

For the compound `S=C(NNC(=S)NC1CC2CCC1C2)NC1CC2C=CC1C2` (stereo unspecified), the activation factor was 0.928.

As for `CCOc1ccc(C(CCc2ccccc2)NC(=O)c2ccc(OC)c(OC)c2)cc1OCC` (stereo unspecified), the activation factor is 2.15 (active).

For the compound `COc1cccc(NC(=O)CN2CCN(CC(=O)Nc3ccccc3Cl)CC2)c1`, the activation factor is 0.978.

As for `O=C(NCC1CCN(Cc2ccccc2Cl)CC1)Nc1cccc(Cl)c1`, the activation factor is 3.53 (active).

As for `Cc1cc(=O)n2nc(N3CCCC(C(=O)N4CCN(C)CC4)C3)sc2n1` (stereo unspecified), the activation factor was 0.986.

On to `O=C(COc1ccc(S(=O)(=O)N2CCOCC2)cc1Cl)N1CCOCC1`, for which the activation factor is 1.01.

`CCC(=O)c1ccc(OCC(O)Cn2nc(C)c(C(C)=O)c2C)cc1` (stereo unspecified): the activation factor was 0.903.

As to `O=C(c1ccc(O)cc1)c1ccc(C(=O)O)c(C(=O)O)c1`, the activation factor is 1.01.

As to `COc1cc(NC(=O)Nc2ccc(C)cc2)cc([N+](=O)[O-])c1`, the activation factor is 0.983.

For the compound `O=C(NCC1CCCO1)c1ccccc1-c1nc(-c2ccccc2Cl)no1` (stereo unspecified), the activation factor was 0.926.

On to `CC[C@]12c3[nH]c4ccc(Cl)cc4c3CCN1C(=O)[C@@H](CC(=O)NCCCOC)C[C@@H]2C(=O)N1CCN(C(=O)C2CC2)CC1`, for which the activation factor is 0.995.

For `COc1ccc(Cl)cc1NC(=O)NCC1CCN(Cc2ccccc2F)CC1`, the activation factor is 1.56.

Consider `CCC1CCCCN1C(=S)Nc1ccc(SC(F)F)cc1` (stereo unspecified), for which the activation factor is 0.894.

`CC(NC(=S)Nc1ccccc1)C1COc2ccccc2O1` (stereo unspecified): the activation factor was 1.67.

`O=C(NCCN1CCOCC1)Nc1cccc(Cl)c1`: the activation factor is 0.941.

Turning to `CC(=O)Nc1cccc(C(=O)OCN2C(=O)c3ccccc3C2=O)c1`, the activation factor is 0.892.

On to `CCN(C(=O)Cc1nc(N)n[nH]1)C1(C(=O)Nc2ccccc2)CCCCC1`, for which the activation factor is 1.

Consider `N#Cc1cnn2cc(CCN3CCOCC3)c(-c3ccc(F)cc3)nc12`, for which the activation factor was 0.899.

For `C[C@@H](O)c1nc2ccccc2n1N`, the activation factor was 0.944.

As to `Cc1ccc(C)c(CN2CCC(CNC(=O)Nc3ccc(C)c(F)c3)CC2)c1`, the activation factor is 4.63 (active).

As to `c1ccc(CCN2CN=C(Nc3nc4ccccc4o3)NC2)cc1`, the activation factor was 0.958.

Consider `Cc1cc(C)cc(NC(=S)NCCc2c[nH]c3ccccc23)c1`, for which the activation factor is 1.3.

For the compound `COC(=O)c1scc(S(=O)(=O)C(C)(C)C)c1-n1cccc1`, the activation factor is 0.97.

In the case of `COCCCNC(=S)NCCNc1nc2cc(C)c(C)cc2cc1C#N`, the activation factor was 1.01.

On to `C#CCOCCOCCOCCNc1nc(N2CCN(C(=O)[C@H](CCCN=C(N)N)n3cc(C(N)[C@@H](C)CC)nn3)CC2)nc(N2CCN(C(=O)[C@H](CO)n3cc([C@@H](N)C(C)C)nn3)CC2)n1` (stereo partly specified), for which the activation factor was 0.988.

Consider `S=C(NCCc1ccccc1)NCc1ccccc1Cl`, for which the activation factor is 2.23 (active).

As to `COc1ccc(NC(=O)Nc2ccc3c(c2)C(=O)N([C@H](C)CO)C[C@H](C)[C@@H](CN(C)C(=O)Nc2ccc4c(c2)OCO4)O3)cc1`, the activation factor was 2.74 (active).

For `COc1cc(CN2CCC(n3nccc3NC(=O)CCCc3ccccc3)CC2)ccc1O`, the activation factor is 1.47.
